According to ChEMBL document CHEMBL2407075, “Sulphonamido-quinoxalines: search for anticancer agent” (Eur J Med Chem, 2013):

How the values were obtained:
Assay type in all cases: functional
[1] = system: BT-549; test: Growth inhibition of human BT549 cells assessed as cell growth at 10^-4 M after 48 hrs by sulforhodamine B assay; conditions: BT-549, 48 h, read-out: Activity
How it was run: (§1)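 Five-dose NCI-60 run (0.01, 0.1, 1, 10 and 100 µM, as 10-fold dilutions from a DMSO stock made at 400× the top final level). Cells were grown in RPMI 1640 with 5% FBS and 2 mM glutamine and plated for 24 h. They were then exposed for 48 h at 37 °C and 5% CO2. TCA fixation was followed by SRB staining with A515 read-out. Percent growth was taken relative to time-zero and control plates.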

[2] = Growth inhibition of human NCI-ADR-RES cells assessed as cell growth at 10^-4 M after 48 hrs by sulforhodamine B assay; conditions: read-out: Activity
[3] = Growth inhibition of human HCC2998 cells assessed as cell growth at 10^-4 M after 48 hrs by sulforhodamine B assay; conditions: HCC 2998, 48 h, read-out: Activity
How it was run: (§2)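 Five-dose screen at NCI. Cells in RPMI 1640 with 5% FBS and 2 mM L-glutamine, seeded at 5000–40,000 cells/well and grown 24 h at 37 °C, 5% CO2 before dosing, with time-zero plates TCA-fixed. Drug diluted from DMSO stock to 0.01, 0.1, 1, 10 and 100 µM final, 48 h. Cells fixed with cold TCA (10% final), stained with 0.4% SRB and read at 515 nm. Percent growth from Tz, control and test absorbances; GI50, TGI and LC50 from dose-response curves.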

[4] = system: HOP-62; test: Growth inhibition of human HOP62 cells assessed as cell growth at 10^-4 M after 48 hrs by sulforhodamine B assay; conditions: HOP-62, 48 h, read-out: Activity; how it was run: as §2
[5] = system: MOLT-4; test: Growth inhibition of human MOLT4 cells assessed as cell growth at 10^-4 M after 48 hrs by sulforhodamine B assay; conditions: MOLT-4, 48 h, read-out: Activity
[6] = system: T47D; test: Growth inhibition of human T47D cells assessed as cell growth at 10^-5 M after 48 hrs by sulforhodamine B assay; conditions: read-out: Activity
[7] = system: SNB-75; test: Growth inhibition of human SNB75 cells assessed as cell growth at 10^-5 M after 48 hrs by sulforhodamine B assay; conditions: SNB-75, 48 h, read-out: Activity
[8] = system: NCI-H226; test: Growth inhibition of human NCI-H226 cells assessed as cell growth at 10^-5 M after 48 hrs by sulforhodamine B assay; conditions: NCI-H226, 48 h, read-out: Activity
[9] = system: K562; test: Growth inhibition of human K562 cells assessed as cell growth at 10^-5 M after 48 hrs by sulforhodamine B assay; conditions: K562, 48 h, read-out: Activity
[10] = system: PC-3; test: Growth inhibition of human PC3 cells assessed as cell growth at 10^-6 M after 48 hrs by sulforhodamine B assay; conditions: PC-3, 48 h, read-out: Activity
[11] = system: TK-10; test: Growth inhibition of human TK10 cells assessed as cell growth at 10^-6 M after 48 hrs by sulforhodamine B assay; conditions: TK-10, 48 h, read-out: Activity
[12] = system: SF-268; test: Growth inhibition of human SF268 cells assessed as cell growth at 10^-6 M after 48 hrs by sulforhodamine B assay; conditions: SF-268, 48 h, read-out: Activity
[13] = system: RPMI-8226; test: Growth inhibition of human RPMI8226 cells assessed as cell growth at 10^-6 M after 48 hrs by sulforhodamine B assay; conditions: RPMI-8226, 48 h, read-out: Activity
[14] = system: MDA-MB-435; test: Growth inhibition of human MDA-MB-435 cells assessed as cell growth at 10^-7 M after 48 hrs by sulforhodamine B assay; conditions: MDA-MB-435, 48 h, read-out: Activity
[15] = system: COLO 205; test: Growth inhibition of human COLO205 cells assessed as cell growth at 10^-7 M after 48 hrs by sulforhodamine B assay; conditions: COLO 205, 48 h, read-out: Activity; how it was run: as §1
[16] = Growth inhibition of human EKVX cells assessed as cell growth at 10^-7 M after 48 hrs by sulforhodamine B assay; conditions: read-out: Activity; how it was run: as §2
[17] = system: SN12C; test: Growth inhibition of human SN12C cells assessed as cell growth at 10^-8 M after 48 hrs by sulforhodamine B assay; conditions: read-out: Activity
[18] = system: UACC-257; test: Growth inhibition of human UACC257 cells assessed as cell growth at 10^-8 M after 48 hrs by sulforhodamine B assay; conditions: UACC-257, 48 h, read-out: Activity
[19] = system: SF-268; test: Growth inhibition of human SF268 cells assessed as cell growth at 10^-8 M after 48 hrs by sulforhodamine B assay; conditions: SF-268, 48 h, read-out: Activity
[20] = system: HOP-62; test: Growth inhibition of human HOP62 cells assessed as cell growth at 10^-8 M after 48 hrs by sulforhodamine B assay; conditions: HOP-62, 48 h, read-out: Activity; how it was run: as §2
[21] = system: RPMI-8226; test: Growth inhibition of human RPMI8226 cells assessed as cell growth at 10^-8 M after 48 hrs by sulforhodamine B assay; conditions: RPMI-8226, 48 h, read-out: Activity
[22] = system: T47D; test: Growth inhibition of human T47D cells after 48 hrs by sulforhodamine B assay; conditions: for CC50: read-out: LC50 (the source's name)
How it was run: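 Five-dose NCI 60 screen at 0.01, 0.1, 1, 10 and 100 µM, 48 h exposure after 24 h preincubation, in RPMI 1640 with 5% FBS and 2 mM glutamine. Fixed with TCA (10% final for adherent cells, 16% for suspension cells), stained with SRB, A515 read. Percent growth uses time-zero (Tz), control and treated plates. GI50, TGI and LC50 are read from the dose-response curves.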

[23] = Growth inhibition of human Hs 578T cells after 48 hrs by sulforhodamine B assay; conditions: for CC50: read-out: LC50 (the source's name)
How it was run: (§3)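 Adherent cells in RPMI 1640 with 5% FBS and 2 mM L-glutamine were plated at 5000–40,000 cells/well and grown 24 h. Five concentrations (0.01–100 µM, DMSO stock) were added for 48 h at 37 °C. Cells were fixed with cold TCA (10% final) and stained with SRB, read at 515 nm. GI50 came from log concentration–growth curves against time-zero and control plates.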

[24] = system: MCF7; test: Growth inhibition of human MCF7 cells after 48 hrs by sulforhodamine B assay; conditions: MCF7, 48 h; for CC50: read-out: LC50 (the source's name); how it was run: as §3
[25] = system: IGROV-1; test: Growth inhibition of human IGROV1 cells after 48 hrs by sulforhodamine B assay; conditions: IGROV-1, 48 h; for CC50: read-out: LC50 (the source's name); how it was run: as §3
[26] = system: MDA-MB-435; test: Growth inhibition of human MDA-MB-435 cells after 48 hrs by sulforhodamine B assay; conditions: MDA-MB-435, 48 h, read-out: LC50 (the source's name); how it was run: as §3
[27] = system: RPMI-8226; test: Growth inhibition of human RPMI8226 cells after 48 hrs by sulforhodamine B assay; conditions: RPMI-8226, 48 h; for CC50: read-out: LC50 (the source's name)
How it was run: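 Leukemia suspension cells in RPMI 1640 with 5% FBS and 2 mM L-glutamine were plated at 5000–40,000 cells/well and grown 24 h. Five concentrations (0.01–100 µM) were given for 48 h at 37 °C. Settled cells were fixed with 80% TCA (16% final) and SRB-stained, read at 515 nm. GI50 came from dose–response curves against time-zero and control plates.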

Structure (SMILES) | growth at 100 µM [1] | growth at 100 µM [2] | growth at 100 µM [3] | growth at 100 µM [4] | growth at 100 µM [5] | growth at 10 µM [6] | growth at 10 µM [7] | growth at 10 µM [8] | growth at 10 µM [9] | growth at 1 µM [10] | growth at 1 µM [11] | growth at 1 µM [12] | growth at 1 µM [13] | growth at 0.1 µM [14] | growth at 0.1 µM [15] | growth at 0.1 µM [16] | growth at 0.01 µM [17] | growth at 0.01 µM [18] | growth at 0.01 µM [19] | growth at 0.01 µM [20] | also measured
O=S(=O)(Nc1ccc(Cl)cc1)c1ccc2nc(-c3ccccc3)c(-c3ccccc3)nc2c1 | 61% | 69% | 85% | 44% | 68% | -20% | 12% | -29% | 11% | 63% | 108% | 93% | 68% | 92% | 101% | 100% | 95% | 94% | 94% | 96% | growth at 0.01 µM [21]: 103%; GI50 [22]: 1.62 µM; CC50 [22]: > 100 µM; TGI [23]: > 100 µM; CC50 [23]: > 100 µM; CC50 [24]: > 100 µM; TGI [25]: > 100 µM; CC50 [25]: > 100 µM; CC50 [26]: > 100 µM; GI50 [27]: 1.43 µM; CC50 [27]: > 100 µM
O=S(=O)(Nc1ccccn1)c1ccc2nc(-c3ccccc3)c(-c3ccccc3)nc2c1 | 49% | 58% | 64% | 39% | 48% | -22% | 3% | -35% | 9% | 60% | 114% | 99% | 55% | 102% | 98% | 99% | 95% | 96% | 93% | 96% | growth at 0.01 µM [21]: 108%; GI50 [22]: 1.12 µM; TGI [22]: 5.14 µM; CC50 [22]: > 100 µM; GI50 [23]: 1.56 µM; CC50 [23]: > 100 µM; GI50 [24]: 2.18 µM; CC50 [24]: > 100 µM; TGI [25]: > 100 µM; CC50 [25]: > 100 µM; CC50 [26]: > 100 µM; GI50 [27]: 1.11 µM; CC50 [27]: > 100 µM
